Assay results from ChEMBL document CHEMBL4387788, “Brominated Azaphilones from the Sponge-Associated Fungus Penicillium canescens Strain 4.14.6a” (J Nat Prod, 2019).

Key:
A2780 = assay: Cytotoxicity against human A2780 cells assessed as reduction in cell viability incubated for 72 hrs by MTT assay; format: functional, cell-based; settings: A2780, 72 h
Outline: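 A2780 human ovarian cancer cells were seeded at 9500 cells/well and, after 24 h, exposed to 3.6-fold serial dilutions of compound for 72 h. MTT (5 mg/mL in PBS) was added, and the formazan was dissolved in DMSO. Absorbance was read at 544 and 690 nm. Cisplatin was the positive control and 0.9% sodium chloride the negative control.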

L5178Y = assay: Cytotoxicity against mouse L5178Y cells assessed as reduction in cell viability incubated for 72 hrs by MTT assay; format: functional, cell-based
Outline: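 MTT assay on L5178Y mouse lymphoma cells. Kahalalide F was the positive control; 0.1% ethylene glycol monomethyl ether in DMSO was the negative control.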

Row | SMILES | IC50 (A2780) | IC50 (L5178Y)
1 | COc1cc(O)cc(C)c1C(=O)c1c(O)c(Cl)c(OC)c(Cl)c1O | > 10 µM | > 10 µM
2 | C=C(C)C1(O)OC(=O)C=C1OC (stereo not drawn) [PENICILLIC ACID] | > 10 µM | 8.9 µM
3 | COc1cc(O)c(C(=O)c2c(C)cc(O)cc2OC)c(O)c1 | > 10 µM | > 10 µM
4 | COc1cc(C[C@]23COC(/C=C/C=C/C=C/C(=O)O)=CC2=C(Br)C(=O)[C@@](C)(OC(=O)C[C@H](O)C[C@@H](C)O)C3=O)c(C(C)=O)c(O)c1O | 2.7 µM | 8.9 µM
5 | COC1=CC(=O)C[C@@H](C)[C@]12Oc1c(Cl)c(OC)cc(OC)c1C2=O [GRISEOFULVIN] | > 10 µM | > 10 µM
6 | CC1(C)C=Cc2cc3c(cc2O1)c(C[C@@H]1NC(=O)C2=CCCN2C1=O)c1n3C=CC1(C)C | > 10 µM | > 10 µM
7 | COC(=O)Cc1cc(O)cc(O)c1C(C)=O | > 10 µM | > 10 µM
8 | Cc1cc(O)cc2oc3cc(O)cc(O)c3c(=O)c12 [NORLICHEXANTHONE] | > 10 µM | > 10 µM
9 | COc1cc(O)c(C(=O)c2c(C)cc(O)cc2OC)c(O)c1Cl | > 10 µM | > 10 µM
10 | C/C=C1\NC(=O)[C@H](Cc2ccccc2)NC(=O)[C@@H](C(C)C)NC(=O)[C@@H]([C@@H](C)CC)NC(=O)[C@H](NC(=O)[C@H](NC(=O)[C@H](CCCN)NC(=O)[C@H]2CCCN2C(=O)[C@H](NC(=O)[C@@H](NC(=O)[C@@H](NC(=O)[C@H](NC(=O)CCCC(C)C)C(C)C)[C@@H](C)O)C(C)C)C(C)C)[C@@H](C)CC)[C@@H](C)OC(=O)[C@H](C(C)C)NC1=O | – | 4.3 µM
11 | COC(=O)[C@@]12C(O)=C(C)C(=O)[C@]1(C)C(C)=C[C@H]1[C@]34CC[C@H](OC(C)=O)C(C)(C)[C@H]3[C@H](C[C@@]12C)OC4=O | > 10 µM | > 10 µM
12 | COc1cc(O)c2c(=O)c3c(C)cc(O)cc3oc2c1 | > 10 µM | > 10 µM
13 | COc1cc(C[C@]23COC(/C=C/C=C/C=C/C(=O)O)=CC2=C(Br)C(=O)[C@](C)(OC(=O)C[C@H](O)C[C@@H](C)O)C3=O)c(C(C)=O)c(O)c1O | 37 µM | 13.9 µM
14 | COC1=CC(=O)C[C@@H](C)[C@]12Oc1cc(OC)cc(OC)c1C2=O | > 10 µM | > 10 µM
15 | COC(=O)c1c(O)cc(OC)c(Cl)c1Oc1c(C)cc(O)cc1OC | > 10 µM | > 10 µM
16 | COC(=O)Cc1cc(OC)cc(O)c1C(C)=O | > 10 µM | > 10 µM
17 | COC(=O)c1c(O)cc(OC)c(Cl)c1Oc1c(C)cc(OC)cc1OC | > 10 µM | > 10 µM
